Reference: ChEMBL document CHEMBL1123950, “N-(Retinoyl)amino acids. Synthesis and chemopreventive activity in vitro” (1988)

Experiments:
L1210 [1] = experiment: Inhibition of proliferation of L1210 cells in culture at a conc 10 ug/mL; type: functional, Mus musculus; design: scale not given: the % may be the effect or the level left
Procedure, shortened: (§1)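 L1210 suspension of about 10⁵ cells treated with retinoid at 1-40 μg/mL, 37 °C for 48 h; cells counted at 0 and 48 h, three cultures averaged per concentration. % of control = 100 × (treated 48 h − 0 h count)/(control 48 h − 0 h count).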

L1210 [2] = experiment: Inhibition of proliferation of L1210 cells in culture at a conc 1 ug/mL; type: functional, Mus musculus; design: scale not given: the % may be the effect or the level left; procedure, shortened: as §1
HEp-2 [3] = experiment: Viability of human epidermoid carcinoma cells (H.Ep-2) at a conc 40 ug/mL; type: functional
Procedure, shortened: (§2)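 Human epidermoid carcinoma H.Ep.-2 cells, clone-colony viability assay with retinoid at 1-40 μg/mL; incubated 37 °C for 12 days, stained, colonies counted. % of control = 100 × treated colonies/control colonies.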

HEp-2 [4] = experiment: Viability of human epidermoid carcinoma cells (H.Ep-2) at a conc 20 ug/mL; type: functional; procedure, shortened: as §2
HEp-2 [5] = experiment: Viability of human epidermoid carcinoma cells (H.Ep-2) at a conc 10 ug/mL; type: functional; procedure, shortened: as §2
L1210 [6] = experiment: Inhibition of proliferation of L1210 cells in culture at a conc 20 ug/mL; type: functional, Mus musculus; design: scale not given: the % may be the effect or the level left; procedure, shortened: as §1
HEp-2 [7] = experiment: Viability of human epidermoid carcinoma cells (H.Ep-2) at a conc 1 ug/mL; type: functional; procedure, shortened: as §2
Cricetinae gen. sp. [8] = experiment: Cultures with minimal degree of squamous metaplasia at a conc of 10e-10 M; type: functional, Cricetulus griseus
Procedure, shortened: (§3)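 Tracheas from 29-31-day-old hamsters fed a vitamin A free diet; cultured in serum-free CMRL 1066 (insulin 1.0 μg/mL, hydrocortisone hemisuccinate 0.1 μg/mL, glutamine 2 mM, Garamycin 50 μg/mL), 50% O2/45% N2/5% CO2, rocked, 36 °C. Retinoid-free 3 days, then retinoid in DMSO (final 0.1%) for 7 days; medium and gas changed three times. Formalin-fixed day 10; squamous metaplasia graded: mild 2-10%, marked 10-40%, severe >40%.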

Cricetinae gen. sp. [9] = experiment: Cultures with no evidence of squamous metaplasia at a conc of 10e-10 M; type: functional, Cricetulus griseus; procedure, shortened: as §3
Cricetinae gen. sp. [10] = experiment: Cultures with mild degree of squamous metaplasia at a conc of 10e-11 M; type: functional, Cricetulus griseus; procedure, shortened: as §3
Cricetinae gen. sp. [11] = experiment: Cultures with marked degree of squamous metaplasia at a conc of 10e-11 M; type: functional; procedure, shortened: as §3
Cricetinae gen. sp. [12] = experiment: Cultures with marked degree of squamous metaplasia at a conc of 10e-8 M; type: functional, Cricetulus griseus; procedure, shortened: as §3
Cricetinae gen. sp. [13] = experiment: Cultures with marked degree of squamous metaplasia at a conc of 10e-9 M; type: functional, Cricetulus griseus; procedure, shortened: as §3
Cricetinae gen. sp. [14] = experiment: Cultures with minimal degree of squamous metaplasia at a conc of 10e-11 M; type: functional, Cricetulus griseus; procedure, shortened: as §3
Cricetinae gen. sp. [15] = experiment: Cultures with marked degree of squamous metaplasia at a conc of 10e-10 M; type: functional, Cricetulus griseus; procedure, shortened: as §3
Cricetinae gen. sp. [16] = experiment: Reversal of keratinization in vitamin A deficient hamster trachea culture at a conc of 10e-8 M; type: functional, Cricetulus griseus; conditions: read-out: ED50 (the source's name)
Procedure, shortened: (§4)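 Tracheas from 29-31-day-old hamsters kept on a vitamin A free diet, cultured in serum-free CMRL 1066 (insulin 1.0 μg/mL, hydrocortisone hemisuccinate 0.1 μg/mL, glutamine 2 mM, Garamycin 50 μg/mL), 50% O2/45% N2/5% CO2, rocked at 36 °C. Retinoid-free for 3 days, then retinoid in DMSO (0.1% final) for 7 days. Fixed in formalin; squamous metaplasia graded mild 2-10%, marked 10-40%, severe >40%.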

Cricetinae gen. sp. [17] = experiment: Cultures with mild degree of squamous metaplasia at a conc of 10e-8 M; type: functional, Cricetulus griseus; procedure, shortened: as §3
Cricetinae gen. sp. [18] = experiment: Cultures with no evidence of squamous metaplasia at a conc of 10e-11 M; type: functional, Cricetulus griseus; procedure, shortened: as §3
Cricetinae gen. sp. [19] = experiment: Cultures with severe degree of squamous metaplasia at a conc of 10e-9 M; type: functional, Cricetulus griseus; procedure, shortened: as §3
Cricetinae gen. sp. [20] = experiment: Cultures with severe degree of squamous metaplasia at a conc of 10e-11 M; type: functional, Cricetulus griseus; procedure, shortened: as §3
Cricetinae gen. sp. [21] = experiment: Cultures with no evidence of squamous metaplasia at a conc of 10e-8 M; type: functional, Cricetulus griseus; procedure, shortened: as §3
Cricetinae gen. sp. [22] = experiment: Cultures with mild degree of squamous metaplasia at a conc of 10e-9 M; type: functional, Cricetulus griseus; procedure, shortened: as §3
Cricetinae gen. sp. [23] = experiment: Cultures with severe degree of squamous metaplasia at a conc of 10e-10 M; type: functional, Cricetulus griseus; procedure, shortened: as §3
Cricetinae gen. sp. [24] = experiment: Cultures with mild degree of squamous metaplasia at a conc of 10e-10 M; type: functional, Cricetulus griseus; procedure, shortened: as §3
Cricetinae gen. sp. [25] = experiment: Cultures with no evidence of squamous metaplasia at a conc of 10e-9 M; type: functional, Cricetulus griseus; procedure, shortened: as §3
Cricetinae gen. sp. [26] = experiment: Cultures with severe degree of squamous metaplasia at a conc of 10e-8 M; type: functional, Cricetulus griseus; procedure, shortened: as §3
Cricetinae gen. sp. [27] = experiment: Cultures with minimal degree of squamous metaplasia at a conc of 10e-8 M; type: functional, Cricetulus griseus; procedure, shortened: as §3
Cricetinae gen. sp. [28] = experiment: Cultures with minimal degree of squamous metaplasia at a conc of 10e-9 M; type: functional, Cricetulus griseus; procedure, shortened: as §3
Cricetinae gen. sp. [29] = experiment: Reversal of keratinization in vitamin A deficient hamster trachea culture; type: functional, Cricetulus griseus; conditions: read-out: ED50 (the source's name); procedure, shortened: as §4
L1210 [30] = experiment: Inhibition of proliferation of L1210 cells in culture at a conc 40 ug/mL; type: functional, Mus musculus; design: scale not given: the % may be the effect or the level left; procedure, shortened: as §1

Row | Compound | Culture (Cricetinae gen. sp. [8]) | Culture (Cricetinae gen. sp. [9]) | Culture (Cricetinae gen. sp. [12]) | Culture (Cricetinae gen. sp. [13]) | Culture (Cricetinae gen. sp. [15]) | EC50 (Cricetinae gen. sp. [16]) | Culture (Cricetinae gen. sp. [17]) | Culture (Cricetinae gen. sp. [19]) | Culture (Cricetinae gen. sp. [21]) | Culture (Cricetinae gen. sp. [22]) | Culture (Cricetinae gen. sp. [23]) | Culture (Cricetinae gen. sp. [24]) | Culture (Cricetinae gen. sp. [25]) | Culture (Cricetinae gen. sp. [26]) | Culture (Cricetinae gen. sp. [27]) | Culture (Cricetinae gen. sp. [28]) | EC50 (Cricetinae gen. sp. [29]) | further results
1 | CC1=C(/C=C/C(C)=C/C=C/C(C)=C/C(=O)NCC(=O)O)C(C)(C)CCC1 |  |  |  |  |  |  |  |  |  |  |  |  |  |  |  |  |  | Control (L1210 [1]): 70%; Control (L1210 [2]): 68%; Control (HEp-2 [3]): 13%; Control (HEp-2 [4]): 12%; Control (HEp-2 [5]): 67%; Control (L1210 [6]): 19%; Control (HEp-2 [7]): 116%
2 | CC1=C(/C=C/C(C)=C/C=C/C(C)=C\C(=O)NC(Cc2ccccc2)C(=O)O)C(C)(C)CCC1 (stereo not given) | 0% | 29% | 20% | 20% | 36% | 0.6 nM | 13% | 7% | 60% | 20% | 14% | 21% | 53% | 7% | 0% | 0% |  | Culture (Cricetinae gen. sp. [10]): 14%; Culture (Cricetinae gen. sp. [11]): 43%; Culture (Cricetinae gen. sp. [14]): 0%; Culture (Cricetinae gen. sp. [18]): 29%; Culture (Cricetinae gen. sp. [20]): 14%
3 | CCNC(=O)\C=C(C)/C=C/C=C(C)/C=C/C1=C(C)CCCC1(C)C |  |  |  |  |  |  |  |  |  |  |  |  |  |  |  |  | 0.3 nM | Control (L1210 [1]): 77%; Control (L1210 [2]): 84%; Control (HEp-2 [3]): 15%; Control (HEp-2 [4]): 10%; Control (HEp-2 [5]): 13%; Control (L1210 [6]): 54%; Control (HEp-2 [7]): 59%
4 | CCNC(=O)/C=C(C)/C=C/C=C(C)/C=C/C1=C(C)CCCC1(C)C |  |  |  |  |  |  |  |  |  |  |  |  |  |  |  |  | 1 nM | 
5 | CC1=C(/C=C/C(C)=C/C=C/C(C)=C\C(=O)Nc2ccc(O)cc2)C(C)(C)CCC1 |  |  |  |  |  |  |  |  |  |  |  |  |  |  |  |  | > 1 nM | 
6 | CC1=C(/C=C/C(C)=C/C=C/C(C)=C\C(=O)NCCO)C(C)(C)CCC1 |  |  |  |  |  |  |  |  |  |  |  |  |  |  |  |  | 0.3 nM | Control (L1210 [1]): 57%; Control (L1210 [2]): 76%; Control (HEp-2 [3]): 27%; Control (HEp-2 [4]): 21%; Control (L1210 [30]): 0.5%; Control (HEp-2 [5]): 38%; Control (L1210 [6]): 56%; Control (HEp-2 [7]): 61%
7 | CC1=C(/C=C/C(C)=C/C=C/C(C)=C\C(=O)NC(C)C(=O)O)C(C)(C)CCC1 (stereo not given) | 0% | 36% | 0% | 40% | 36% | 0.7 nM | 0% | 0% | 100% | 13% | 7% | 21% | 47% | 0% | 0% | 0% |  | Culture (Cricetinae gen. sp. [10]): 0%; Culture (Cricetinae gen. sp. [11]): 71%; Culture (Cricetinae gen. sp. [14]): 0%; Culture (Cricetinae gen. sp. [18]): 14%; Culture (Cricetinae gen. sp. [20]): 15%
8 | CC1=C(/C=C/C(C)=C/C=C/C(C)=C/C(=O)NC(CCC(=O)O)C(=O)O)C(C)(C)CCC1 (stereo not given) | 14% | 14% | 50% | 25% | 43% | > 10 nM | 12% | 0% | 38% | 50% | 0% | 29% | 25% | 0% | 0% | 0% |  | 
9 | CC1=C(/C=C/C(C)=C/C=C/C(C)=C\C(=O)NC(CC(C)C)C(=O)O)C(C)(C)CCC1 (stereo not given) | 0% | 29% | 14% | 14% | 57% | 0.5 nM | 14% | 0% | 72% | 29% | 0% | 14% | 57% | 0% | 0% | 0% |  | Culture (Cricetinae gen. sp. [10]): 0%; Culture (Cricetinae gen. sp. [11]): 50%; Culture (Cricetinae gen. sp. [14]): 0%; Culture (Cricetinae gen. sp. [18]): 33%; Culture (Cricetinae gen. sp. [20]): 17%
10 | CC1=C(/C=C/C(C)=C/C=C/C(C)=C/C(=O)NCCO)C(C)(C)CCC1 |  |  |  |  |  |  |  |  |  |  |  |  |  |  |  |  | 0.1 nM | 
11 | CC1=C(/C=C/C(C)=C/C=C/C(C)=C/C(=O)NC(Cc2ccc(O)cc2)C(=O)O)C(C)(C)CCC1 (stereo not given) | 0% | 14% | 25% | 50% | 58% | 3 nM | 0% | 0% | 75% | 12% | 14% | 14% | 38% | 0% | 0% | 0% |  | 
12 | CC1=C(/C=C/C(C)=C/C=C/C(C)=C/C(=O)Nc2ccc(O)cc2)C(C)(C)CCC1 [FENRETINIDE] |  |  |  |  |  |  |  |  |  |  |  |  |  |  |  |  | 0.3 nM | 
13 | CC1=C(/C=C/C(C)=C/C=C/C(C)=C\C(=O)O)C(C)(C)CCC1 [ISOTRETINOIN] |  |  |  |  |  |  |  |  |  |  |  |  |  |  |  |  | 0.03 nM | 
14 | CC1=C(/C=C/C(C)=C/C=C/C(C)=C/C(=O)O)C(C)(C)CCC1 [TRETINOIN] |  |  |  |  |  |  |  |  |  |  |  |  |  |  |  |  | 0.03 nM | 
